According to article PMC6558985 (Nature chemical biology, 2019):
Where a chain is given by its changes, count along the chain named.

Tests used:
Hs-spastin = target: T1, Hs-spastin (Homo sapiens, UniProt Q9UBP0); assay: Steady-state ATPase activity, NADH-coupled assay, Hs-spastin wildtype; type: biochemical
T1 sequence (Q9UBP0 229-616): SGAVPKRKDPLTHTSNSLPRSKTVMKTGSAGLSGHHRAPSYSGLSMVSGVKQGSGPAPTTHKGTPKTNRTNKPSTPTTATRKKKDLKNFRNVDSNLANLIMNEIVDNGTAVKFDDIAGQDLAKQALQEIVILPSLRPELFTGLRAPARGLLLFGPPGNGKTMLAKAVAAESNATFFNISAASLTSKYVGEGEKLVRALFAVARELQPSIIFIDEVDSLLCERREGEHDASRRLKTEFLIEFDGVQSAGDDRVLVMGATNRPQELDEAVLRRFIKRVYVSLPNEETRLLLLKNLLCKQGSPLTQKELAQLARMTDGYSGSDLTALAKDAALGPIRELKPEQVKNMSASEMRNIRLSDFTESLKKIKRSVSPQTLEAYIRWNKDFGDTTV
How it was run: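 Recombinant human spastin purified from E. coli. Steady-state ATPase inhibition was measured over a test-compound concentration series at 1 mM ATP. IC50 reported as average ± s.d., n = 3.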

Hs-FIGL1 = target: T2, Hs-FIGL1 (Homo sapiens, UniProt Q6PIW4); assay: Steady-state ATPase activity, NADH-coupled assay, Hs-FIGL1; type: biochemical; details: 10 µM compound, 0.5 mM MgATP
T2 sequence (Q6PIW4 288-674): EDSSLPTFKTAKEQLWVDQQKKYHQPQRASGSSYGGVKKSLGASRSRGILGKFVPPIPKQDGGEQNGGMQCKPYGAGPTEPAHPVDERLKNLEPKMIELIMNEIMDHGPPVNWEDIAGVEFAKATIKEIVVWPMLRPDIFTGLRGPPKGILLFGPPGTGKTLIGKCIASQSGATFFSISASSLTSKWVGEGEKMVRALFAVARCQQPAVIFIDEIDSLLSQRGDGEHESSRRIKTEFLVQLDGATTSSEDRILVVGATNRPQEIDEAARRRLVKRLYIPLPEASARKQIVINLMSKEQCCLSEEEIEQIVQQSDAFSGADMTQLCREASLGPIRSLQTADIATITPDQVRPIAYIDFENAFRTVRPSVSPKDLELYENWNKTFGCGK
How it was run: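 Recombinant AAA protein constructs assayed by steady-state ATPase with NADH-coupled read-out at 0.5 mM MgATP, with test compound at 2 µM or 10 µM. Activity is reported as percent of steady-state ATPase activity, average ± s.d., n = 3.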

Dm-spastin WT = target: T3, Dm-spastin WT (Drosophila melanogaster, UniProt Q8I0P1, DEL311-372); assay: Steady-state ATPase activity, NADH-coupled assay, Dm-spastin wildtype; type: biochemical, D. melanogaster
T3 sequence (Q8I0P1 with tags, fused parts or gaps DEL311-372 limits assumed): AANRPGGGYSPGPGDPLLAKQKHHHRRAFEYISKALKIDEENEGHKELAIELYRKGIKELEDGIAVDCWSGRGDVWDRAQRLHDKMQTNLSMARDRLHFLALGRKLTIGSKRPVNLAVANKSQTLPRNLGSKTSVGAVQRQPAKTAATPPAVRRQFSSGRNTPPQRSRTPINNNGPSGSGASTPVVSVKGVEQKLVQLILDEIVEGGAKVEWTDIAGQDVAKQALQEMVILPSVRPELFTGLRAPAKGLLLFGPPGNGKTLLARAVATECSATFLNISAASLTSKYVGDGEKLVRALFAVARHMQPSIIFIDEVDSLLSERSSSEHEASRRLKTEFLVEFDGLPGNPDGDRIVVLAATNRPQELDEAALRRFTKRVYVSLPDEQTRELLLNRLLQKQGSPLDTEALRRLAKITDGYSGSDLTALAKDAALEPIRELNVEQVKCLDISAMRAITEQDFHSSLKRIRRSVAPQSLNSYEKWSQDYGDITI
How it was run: (§1)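 Recombinant Dm-spastin, wildtype or point mutants, assayed by steady-state ATPase with NADH-coupled read-out at 0.5 mM MgATP over a test-compound concentration series. Data were fit to a sigmoidal dose-response equation to give IC50, average ± s.d., n = 3. Separately, rates across ATP concentrations were fit to a cooperative Michaelis-Menten equation for kcat and K1/2.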

[1] = system: Dm-spastin, Hs-FIGL1, Hs-PCH2, Mm-VCP, Xl-katanin; assay: Screen of selected kinase inhibitors against five AAA proteins; type: biochemical; details: 10 µM compound, 0.5 mM ATP
How it was run: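 Five recombinant AAA proteins (Dm-spastin, Hs-FIGL1, Hs-PCH2, Mm-VCP, Xl-katanin) were screened for ATPase activity with each test compound at 10 µM and 0.5 mM MgATP. Activity is expressed as percent of the DMSO control, average of n = 2, binned in 10% steps.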

Dm-spastin N527C = target: T4, Dm-spastin N527C (Drosophila melanogaster, UniProt Q8I0P1, DEL311-372/N527C); assay: Steady-state ATPase activity, NADH-coupled assay, Dm-spastin N527C; type: biochemical, D. melanogaster
T4 sequence (Q8I0P1 with tags, fused parts or gaps DEL311-372/N527C limits assumed): T3 sequence (Q8I0P1 with tags, fused parts or gaps DEL311-372 limits assumed) with N257C
How it was run: as §1

Dm-spastin N527T = target: T5, Dm-spastin N527T (Drosophila melanogaster, UniProt Q8I0P1, DEL311-372/N527T); assay: Steady-state ATPase activity, NADH-coupled assay, Dm-spastin N527T; type: biochemical, D. melanogaster
T5 sequence (Q8I0P1 with tags, fused parts or gaps DEL311-372/N527T limits assumed): T3 sequence (Q8I0P1 with tags, fused parts or gaps DEL311-372 limits assumed) with N257T
How it was run: as §1

Dm-spastin Q488V = target: T6, Dm-spastin Q488V (Drosophila melanogaster, UniProt Q8I0P1, DEL311-372/Q488V); assay: Steady-state ATPase activity, NADH-coupled assay, Dm-spastin Q488V; type: biochemical, D. melanogaster
T6 sequence (Q8I0P1 with tags, fused parts or gaps DEL311-372/Q488V limits assumed): T3 sequence (Q8I0P1 with tags, fused parts or gaps DEL311-372 limits assumed) with Q218V
How it was run: as §1

Dm-spastin S689A = target: T7, Dm-spastin S689A (Drosophila melanogaster, UniProt Q8I0P1, DEL311-372/S689A); assay: Steady-state ATPase activity, NADH-coupled assay, Dm-spastin S689A; type: biochemical, D. melanogaster
T7 sequence (Q8I0P1 with tags, fused parts or gaps DEL311-372/S689A limits assumed): T3 sequence (Q8I0P1 with tags, fused parts or gaps DEL311-372 limits assumed) with S419A
How it was run: as §1

Dm-spastin T692A = target: T8, Dm-spastin T692A (Drosophila melanogaster, UniProt Q8I0P1, DEL311-372/T692A); assay: Steady-state ATPase activity, NADH-coupled assay, Dm-spastin T692A; type: biochemical, D. melanogaster
T8 sequence (Q8I0P1 with tags, fused parts or gaps DEL311-372/T692A limits assumed): T3 sequence (Q8I0P1 with tags, fused parts or gaps DEL311-372 limits assumed) with T422A
How it was run: as §1

Dm-spastin = target: T9, Dm-spastin (Drosophila melanogaster, UniProt Q8I0P1, DEL311-372); assay: In vitro microtubule-severing assay; type: biochemical, D. melanogaster; details: 2 µM inhibitor, 0.5 mM MgATP, 15 nM Dm-spastin
T9 sequence (Q8I0P1 with tags, fused parts or gaps DEL311-372 limits assumed): T3 sequence (Q8I0P1 with tags, fused parts or gaps DEL311-372 limits assumed)

## C[C@@H]1CNCCN1c1nc(Nc2cc(C(C)(C)C)[nH]n2)c2cc[nH]c2n1 [compound 6, (R)-N-(5-(tert-butyl)-1H-pyrazol-3-yl)-2-(2-methylpiperazin-1-yl)-7H-pyrrolo[2,3-d]pyrimidin-4-amine]
Hs-spastin
  IC50: 0.132 ± 0.055 µM
Hs-spastin; 1 mM ATP
  improved potency on Hs-spastin with respect to compound 5: ~ 30 fold

## N#CCc1ccc(Nc2nc(Nc3cc(C4CC4)[nH]n3)c3ccccc3n2)cc1 [compound 1, 2-(4-((4-((5-cyclopropyl-1H-pyrazol-3-yl)amino)quinazolin-2-yl)amino)phenyl)acetonitrile, reference compound]
Hs-FIGL1
  inhibition of Hs-FIGL1 ATPase activity: also inhibited Hs-FIGL1
Dm-spastin WT; 10 µM compound, 0.5 mM MgATP
  inhibition of the ATPase activity of Dm-spastin: substantially inhibited
Dm-spastin WT; 0.5 mM MgATP, IC50 not determined
  potency of Dm-spastin inhibition (dose-dependent analysis): micromolar range
[1]
  inhibition of ATPase activity of at least one of five AAA proteins: > 50%

## CN1CCN(c2nc(Nc3cc(-c4ccccc4)[nH]n3)c3ccccc3n2)CC1 [compound 4, 2-(4-methylpiperazin-1-yl)-N-(5-phenyl-1H-pyrazol-3-yl)quinazolin-4-amine]
Dm-spastin N527C
  IC50: 2.9 ± 0.5 µM
Dm-spastin N527C; P-loop mutation
  reduction of potency by N527C mutation relative to Dm-spastin WT: ~ 3 fold
Dm-spastin N527T
  IC50: > 30 µM
Dm-spastin WT
  IC50: 1 ± 0.6 µM
Dm-spastin WT; 2 µM (Fig. 2 legend; text says 10 µM), 0.5 mM MgATP
  selectivity for Dm-spastin over four other AAA proteins: increased selectivity for Dm-spastin
Dm-spastin WT; MgATP 0.027 to 3 mM
  effect on K1/2 of Dm-spastin across a range of ATP concentrations: increases in K1/2 at higher compound concentrations
  effect on kcat of Dm-spastin across a range of ATP concentrations: not substantial changes in kcat
Dm-spastin Q488V
  IC50: ~12.5 µM
Dm-spastin S689A
  IC50: 0.9 ± 0.2 µM
Dm-spastin S689A; sensor-II mutation
  change of potency by S689A mutation relative to Dm-spastin WT: no substantial difference
Dm-spastin T692A
  IC50: 1.5 ± 0.4 µM
Dm-spastin T692A; sensor-II mutation
  reduction of potency by T692A mutation relative to Dm-spastin WT: ~ 2 fold

## C[C@@H]1CNCCN1c1nc(Nc2cc(C(C)(C)C)[nH]n2)c2ccccc2n1 [compound 5, (R)-N-(5-(tert-butyl)-1H-pyrazol-3-yl)-2-(2-methyl-piperazin-1-yl)quinazolin-4-amine]
Dm-spastin
  Dm-spastin dependent microtubule-severing: blocked
Dm-spastin WT
  IC50: 0.106 ± 0.035 µM
Dm-spastin WT; 0.5 mM MgATP
  potency on Dm-spastin ATPase relative to compound 4 (more potent): ~ 10 fold
